Format in all cases: functional
Test [1] has as its system Rattus norvegicus. In words: Intravenous antihypertensive effect in conscious, spontaneously hypertensive rats, Duration of action was determined at a compound dose of 30 ug/kg; 45-50.
For test [2], the system named is Rattus norvegicus. In words: Intravenous antihypertensive effect in conscious, spontaneously hypertensive rats, Duration of action was determined at a compound dose of 10 ug/kg; 30-45.
Test [3] relates to Rattus norvegicus. In words: Intravenous antihypertensive effect in conscious, spontaneously hypertensive rats a dose of 30 ug/kg. Put shortly: (§1)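 Male Okamoto spontaneously hypertensive rats (about 300 ± 20 g), restrained supine. The iliac artery was cannulated to a pressure recorder. After a stabilization period, the sodium salt was injected into the lateral caudal vein: acid dissolved in absolute ethanol, neutralized with 0.6 M NaHCO3, diluted in saline. Maximum fall in mean arterial blood pressure (mmHg), mean of two experiments.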

Test [4] relates to Rattus norvegicus. Briefly: Intravenous antihypertensive effect in conscious, spontaneously hypertensive rats a dose of 10 ug/kg. The essentials:
as §1

The test system of test [5] is Rattus norvegicus. Briefly: Intravenous antihypertensive effect in conscious, spontaneously hypertensive rats a dose of 100 ug/kg. The essentials: as §1
For test [6], the system named is Rattus norvegicus. Briefly: Intravenous antihypertensive effect in conscious, spontaneously hypertensive rats, Duration of action was determined at a compound dose of 100 ug/kg.
In test [7] the test system is Rattus norvegicus. In words: Intravenous, antihypertensive effect in conscious, spontaneously hypertensive rats, Duration of action was determined at a compound dose of 100 ug/kg; 10-20.
The subject of test [8] is Rattus norvegicus. Briefly: Intravenous, antihypertensive effect in conscious, spontaneously hypertensive rats, Duration of action was determined at a compound dose of 500 ug/kg; 25-30.
For test [9], the system named is Rattus norvegicus. Briefly: Intravenous, antihypertensive effect in conscious, spontaneously hypertensive rats, Duration of action was determined at a compound dose of 30 ug/kg.
The subject of test [10] is Rattus norvegicus. Briefly: Intravenous antihypertensive effect in conscious, spontaneously hypertensive rats a dose of 500 ug/kg. The essentials:
as §1

The subject of test [11] is Rattus norvegicus. In words: Intravenous antihypertensive effect in conscious, spontaneously hypertensive rats a dose of 300 ug/kg. Put shortly: as §1
For test [12], the system named is Rattus norvegicus. In words: Intravenous antihypertensive effect in conscious, spontaneously hypertensive rats, Duration of action was determined at a compound dose of 10 ug/kg.
Test [13] relates to Rattus norvegicus. Briefly: Intravenous, antihypertensive effect in conscious, spontaneously hypertensive rats, Duration of action was determined at a compound dose of 300 ug/kg; 25-30.

For the compound `C=CC(O)(C/C=C/C1[C@H](O)CC(=O)[C@@H]1C/C=C/CCCC(=O)O)CCCC` (stereo partly specified), the Duration is given as 45 min in the test on Rattus norvegicus [1], 30 min in the test on Rattus norvegicus [2] and above 200 min with Rattus norvegicus [6]. Further, the “Max lowering MABP” value is given as 55 mmHg in the test on Rattus norvegicus [3], 30 mmHg in the test with Rattus norvegicus [4] and 65 mmHg in the test with Rattus norvegicus [5].

For the compound `CCCCC[C@H](O)/C=C/[C@H]1[C@H](O)CC(=O)[C@@H]1C/C=C\CCCC(=O)O` [DINOPROSTONE], the Duration is 10 min in the test with Rattus norvegicus [7]; 25 min in the test on Rattus norvegicus [8]; below 5 min in the test with Rattus norvegicus [9]; below 5 min in the test with Rattus norvegicus [12]; 25 min in the test with Rattus norvegicus [13]. Also, the “Max lowering MABP” value in the test on Rattus norvegicus [10] is 50 mmHg; in the test with Rattus norvegicus [11] it was 70 mmHg; with Rattus norvegicus [3], 72 mmHg; in the test on Rattus norvegicus [4], 60 mmHg; with Rattus norvegicus [5], 72 mmHg.
